Columns and labels:
Rattus norvegicus [1] = experiment: Distribution of radioactivity in lungs of Fischer 344 female rat after 10 min of intravenous administration; format: ADME, organism-based, Lung; conditions: in vivo
Summary of the method: (§1)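 Female Fischer 344 rats, 10-12 weeks old, 170-200 g, fed ad libitum. The 131I-labelled fatty acid was dissolved in absolute ethanol, added dropwise to stirred 6% bovine serum albumin at 40 °C (final ethanol 10%), filtered, and injected into a lateral tail vein under ether anaesthesia. Organs were excised, rinsed, blotted and weighed, then counted by Ge(Li) analyzer as percent injected dose/g.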

Rattus norvegicus [2] = experiment: Distribution of radioactivity in heart of Fischer 344 female rat after 4 day of intravenous administration; format: ADME, organism-based; conditions: in vivo, 96 h
Summary of the method: (§2)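 Female Fischer 344 rats (10-12 weeks, 170-200 g) with food and water ad libitum. The 131I-labelled fatty acid was taken up in ethanol, added dropwise to stirred 6% BSA at 40 °C (final ethanol 10%), filtered, and injected into a lateral tail vein under ether. Rats were CO2-anaesthetised and killed; organs were excised, rinsed, blotted, weighed and Ge(Li)-counted. Results are mean (range) % injected dose/g.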

Rattus norvegicus [3] = experiment: Distribution of radioactivity in liver of Fischer 344 female rat after 4 of days intravenous administration; format: ADME, organism-based; conditions: in vivo; summary of the method: as §1
Rattus norvegicus [4] = experiment: Distribution of radioactivity in liver of Fischer 344 female rat after 30 min of intravenous administration; format: ADME, organism-based; conditions: in vivo, 0.5 h
Summary of the method: (§3)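 Female Fischer 344 rats, 10-12 weeks, 170-200 g, fed ad libitum. The labelled fatty acid was given in 6% bovine serum albumin via a lateral tail vein under ether anaesthesia. Rats were killed by CO2 anaesthesia and cervical fracture; organs were excised, rinsed, blotted, weighed and counted by Ge(Li) analyzer. Results are mean percent injected dose/g with range.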

Rattus norvegicus [5] = experiment: Distribution of radioactivity in blood of Fischer 344 female rat after 24 hr of intravenous administration; format: ADME, organism-based; conditions: in vivo; summary of the method: as §2
Rattus norvegicus [6] = experiment: Distribution of radioactivity in brain of Fischer 344 female rat after 24 hr of intravenous administration; format: ADME, organism-based; conditions: in vivo; summary of the method: as §2
Rattus norvegicus [7] = experiment: Distribution of radioactivity in liver of Fischer 344 female rat after 2 min of intravenous administration; format: ADME, organism-based; conditions: in vivo; summary of the method: as §1
Rattus norvegicus [8] = experiment: Distribution of radioactivity in Thyroid of Fischer 344 female rat after 2 min of intravenous administration; format: ADME, organism-based; conditions: in vivo; summary of the method: as §2
Rattus norvegicus [9] = experiment: Distribution of radioactivity in Thyroid of Fischer 344 female rat after 10 min of intravenous administration; format: ADME, organism-based; conditions: in vivo; summary of the method: as §2
Rattus norvegicus [10] = experiment: Distribution of radioactivity in brain of Fischer 344 female rat after 2 hr of intravenous administration; format: ADME, organism-based; conditions: in vivo; summary of the method: as §2
Rattus norvegicus [11] = experiment: Distribution of radioactivity in kidneys of Fischer 344 female rat after 24 hr of intravenous administration; format: ADME, organism-based, Kidney; conditions: in vivo; summary of the method: as §2
Rattus norvegicus [12] = experiment: Distribution of radioactivity in blood of Fischer 344 female rat after 4 days of intravenous administration; format: ADME, organism-based; conditions: in vivo, 96 h; summary of the method: as §2
Rattus norvegicus [13] = experiment: Distribution of radioactivity in kidneys of Fischer 344 female rat after 30 min of intravenous administration; format: ADME, organism-based, Kidney; conditions: in vivo, 0.5 h
Rattus norvegicus [14] = experiment: Distribution of radioactivity in kidneys of Fischer 344 female rat after 4 days of intravenous administration; format: ADME, organism-based, Kidney; conditions: in vivo, 96 h; summary of the method: as §2
Rattus norvegicus [15] = experiment: Distribution of radioactivity in blood of Fischer 344 female rat after 10 min of intravenous administration; format: ADME, organism-based; conditions: in vivo; summary of the method: as §2
Rattus norvegicus [16] = experiment: Distribution of radioactivity in lungs of Fischer 344 female rat after 60 min of intravenous administration; format: ADME, organism-based, Lung; conditions: in vivo, 1 h; summary of the method: as §3
Rattus norvegicus [17] = experiment: Distribution of radioactivity in brain of Fischer 344 female rat after 2 min of intravenous administration; format: ADME, organism-based; conditions: in vivo; summary of the method: as §2
Rattus norvegicus [18] = experiment: Distribution of radioactivity in Thyroid of Fischer 344 female rat after 7 days of intravenous administration; format: ADME, organism-based; conditions: in vivo, 168 h; summary of the method: as §2
Rattus norvegicus [19] = experiment: Distribution of radioactivity in heart of Fischer 344 female rat after 2 hr of intravenous administration; format: ADME, organism-based; conditions: in vivo; summary of the method: as §2
Rattus norvegicus [20] = experiment: Distribution of radioactivity in heart of Fischer 344 female rat after 2 min of intravenous administration; format: ADME, organism-based; conditions: in vivo; summary of the method: as §2
Rattus norvegicus [21] = experiment: Distribution of radioactivity in heart of Fischer 344 female rat after 6 hr of intravenous administration; format: ADME, organism-based; conditions: in vivo; summary of the method: as §2
Rattus norvegicus [22] = experiment: Distribution of radioactivity in Thyroid of Fischer 344 female rat after 60 min of intravenous administration; format: ADME, organism-based; conditions: in vivo, 1 h; summary of the method: as §2
Rattus norvegicus [23] = experiment: Distribution of radioactivity in heart of Fischer 344 female rat after 10 min of intravenous administration; format: ADME, organism-based; conditions: in vivo; summary of the method: as §2
Rattus norvegicus [24] = experiment: Distribution of radioactivity in lungs of Fischer 344 female rat after 2 hr of intravenous administration; format: ADME, organism-based, Lung; conditions: in vivo; summary of the method: as §1
Rattus norvegicus [25] = experiment: Distribution of radioactivity in kidneys of Fischer 344 female rat after 7 days of intravenous administration; format: ADME, organism-based, Kidney; conditions: in vivo, 168 h; summary of the method: as §2
Rattus norvegicus [26] = experiment: Distribution of radioactivity in lungs of Fischer 344 female rat after 4 days of intravenous administration; format: ADME, organism-based, Lung; conditions: in vivo, 96 h; summary of the method: as §1
Rattus norvegicus [27] = experiment: Distribution of radioactivity in liver of Fischer 344 female rat after 6 hr of intravenous administration; format: ADME, organism-based; conditions: in vivo; summary of the method: as §1
Rattus norvegicus [28] = experiment: Distribution of radioactivity in kidneys of Fischer 344 female rat after 60 min of intravenous administration; format: ADME, organism-based, Kidney; conditions: in vivo, 1 h
Rattus norvegicus [29] = experiment: Distribution of radioactivity in brain of Fischer 344 female rat after 10 min of intravenous administration; format: ADME, organism-based; conditions: in vivo; summary of the method: as §2
Rattus norvegicus [30] = experiment: Distribution of radioactivity in kidneys of Fischer 344 female rat after 6 hr of intravenous administration; format: ADME, organism-based, Kidney; conditions: in vivo; summary of the method: as §2
Rattus norvegicus [31] = experiment: Distribution of radioactivity in heart of Fischer 344 female rat after 24 hr of intravenous administration; format: ADME, organism-based; conditions: in vivo; summary of the method: as §2
Rattus norvegicus [32] = experiment: Distribution of radioactivity in brain of Fischer 344 female rat after 7 days of intravenous administration; format: ADME, organism-based; conditions: in vivo, 168 h; summary of the method: as §2

## O=C(O)CCCCCCCC[Te]CCCCCCCC[131I]
Rattus norvegicus [1]
  Distribution of radioactivity: 1.11 dose g-1
Rattus norvegicus [2]
  Distribution of radioactivity: 0.04 dose g-1
Rattus norvegicus [3]
  Distribution of radioactivity: 0.02 dose g-1
Rattus norvegicus [4]
  Distribution of radioactivity: 1.75 dose g-1
Rattus norvegicus [5]
  Distribution of radioactivity: 0.08 dose g-1
Rattus norvegicus [6]
  Distribution of radioactivity: 0.03 dose g-1
Rattus norvegicus [7]
  Distribution of radioactivity: 3.71 dose g-1
Rattus norvegicus [8]
  Distribution of radioactivity: 6.27 dose g-1
Rattus norvegicus [9]
  Distribution of radioactivity: 12.1 dose g-1
Rattus norvegicus [10]
  Distribution of radioactivity: 0.04 dose g-1
Rattus norvegicus [11]
  Distribution of radioactivity: 0.08 dose g-1
Rattus norvegicus [12]
  Distribution of radioactivity: 0.02 dose g-1
Rattus norvegicus [13]
  Distribution of radioactivity: 0.8 dose g-1
Rattus norvegicus [14]
  Distribution of radioactivity: 0.03 dose g-1
Rattus norvegicus [15]
  Distribution of radioactivity: 0.88 dose g-1
Rattus norvegicus [16]
  Distribution of radioactivity: 0.75 dose g-1
Rattus norvegicus [17]
  Distribution of radioactivity: 0.17 dose g-1
Rattus norvegicus [18]
  Distribution of radioactivity: 203 dose g-1
Rattus norvegicus [19]
  Distribution of radioactivity: 1.33 dose g-1
Rattus norvegicus [20]
  Distribution of radioactivity: 2.39 dose g-1
Rattus norvegicus [21]
  Distribution of radioactivity: 0.57 dose g-1
Rattus norvegicus [22]
  Distribution of radioactivity: 74.7 dose g-1
Rattus norvegicus [23]
  Distribution of radioactivity: 2.01 dose g-1
Rattus norvegicus [24]
  Distribution of radioactivity: 0.68 dose g-1
Rattus norvegicus [25]
  Distribution of radioactivity: 0.016 dose g-1
Rattus norvegicus [26]
  Distribution of radioactivity: 0.06 dose g-1
Rattus norvegicus [27]
  Distribution of radioactivity: 0.51 dose g-1
Rattus norvegicus [28]
  Distribution of radioactivity: 0.68 dose g-1
Rattus norvegicus [29]
  Distribution of radioactivity: 0.11 dose g-1
Rattus norvegicus [30]
  Distribution of radioactivity: 0.36 dose g-1
Rattus norvegicus [31]
  Distribution of radioactivity: 0.11 dose g-1
Rattus norvegicus [32]
  Distribution of radioactivity: < 0.002 dose g-1
